Drawing on paper PMC12044415 (RSC Advances, 2025), this text covers IC50 for two compounds.

Holding throughout (assay): Cell viability assay
What all share (type): cell-based, human

Assay [1] has as its system MDA-MB-231 (triple-negative breast cancer). The settings on record: read-out: IC50 MDA-MB-231; 96 h of incubation. An outline of the steps: (§1)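 Cells cultured per supplier at 37 °C, 5% CO2, and seeded at 1.5 × 10^3 per well. Treated with six concentrations of test compound (0.001, 0.01, 0.1, 1, 10 and 100 μM final), diluted into culture medium from a 10 mM DMSO stock; cisplatin stock in water. Viability read by CellTiter-Glo after 96 h. IC50 from triplicates, error bars as standard deviations.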

In a further assay the test system is U87 (glioblastoma). The settings on record: read-out: IC50 U87; 96 h of incubation. The essentials: as §1
For assay [2], the system named is A2780cis (cisplatin-resistant ovarian cancer cells). Particulars: read-out: IC50 A2780cis; 96 h of incubation. The essentials: as §1
In assay [3] the test system is A2780 (cisplatin-sensitive ovarian cancer cells). Particulars: read-out: IC50 A2780; 96 h of incubation. An outline of the steps: as §1
For assay [4], the system named is MRC-5 (normal lung fibroblasts). Particulars: read-out: IC50 MRC-5; 96 h of incubation. An outline of the steps:
as §1

Take `C[N+]12CN3CN(C1)C[PH]([Pd]([I])([c]1ccc([N+](=O)[O-])cc1)[PH]14CN5CN(C[N+](C)(C5)C1)C4)(C3)C2.F[P-](F)(F)(F)(F)F.F[P-](F)(F)(F)(F)F` [7b]: the IC50 in assay [1] was 6.7 ± 0.9 µM; in the assay with U87 (glioblastoma) it was 90 ± 10 µM; in assay [2] it was 0.18 ± 0.02 µM; in assay [3], 3.1 ± 0.3 µM; in assay [4], greater than 100 µM.

Turning to `N.N.[Cl][Pt][Cl]` [Cisplatin, cisplatin, reference compound], the IC50 in the assay with U87 (glioblastoma) is 10.4 ± 0.4 µM; in assay [2], 45 ± 5 µM; in assay [4], 4 ± 1 µM.
